ChEMBL document CHEMBL1142013, “Tryptamine and homotryptamine-based sulfonamides as potent and selective inhibitors of 15-lipoxygenase” (Bioorg Med Chem Lett, 2005)

Tests used:
[1] = molecular target: T1, Polyunsaturated fatty acid lipoxygenase ALOX15 (Oryctolagus cuniculus, UniProt P12530); assay: Inhibitory concentration against rabbit reticulocyte 15-lipoxygenase with substrate arachidonic acid
T1 sequence (P12530 whole entry): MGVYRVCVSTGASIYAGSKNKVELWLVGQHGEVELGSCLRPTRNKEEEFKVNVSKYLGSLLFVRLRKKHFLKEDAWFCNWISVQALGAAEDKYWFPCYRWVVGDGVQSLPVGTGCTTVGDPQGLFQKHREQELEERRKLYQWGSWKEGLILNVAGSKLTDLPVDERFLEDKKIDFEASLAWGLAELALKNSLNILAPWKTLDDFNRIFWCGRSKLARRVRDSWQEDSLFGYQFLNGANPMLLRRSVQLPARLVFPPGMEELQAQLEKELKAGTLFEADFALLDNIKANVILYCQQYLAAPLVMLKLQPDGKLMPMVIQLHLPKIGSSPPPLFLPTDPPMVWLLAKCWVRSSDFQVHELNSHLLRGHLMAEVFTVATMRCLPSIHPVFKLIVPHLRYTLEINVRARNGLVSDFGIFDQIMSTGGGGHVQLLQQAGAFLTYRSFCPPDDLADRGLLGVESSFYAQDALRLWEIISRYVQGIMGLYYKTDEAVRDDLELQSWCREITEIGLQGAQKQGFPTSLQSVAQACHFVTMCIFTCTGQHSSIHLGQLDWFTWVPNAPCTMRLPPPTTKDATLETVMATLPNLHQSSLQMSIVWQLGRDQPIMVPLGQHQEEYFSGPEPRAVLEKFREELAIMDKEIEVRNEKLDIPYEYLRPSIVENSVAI
In short: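 Purified rabbit reticulocyte 15-LO, isolated from phenylhydrazine-treated rabbits, with arachidonic acid as the substrate. IC50 comes from a colorimetric read-out in which the 15-HPETE product oxidizes Fe²⁺ under mildly acidic conditions. Many values were also verified by the spectrophotometric diene-formation rate (A₂₃₄).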

[2] = molecular target: T1, Polyunsaturated fatty acid lipoxygenase ALOX15; assay: Inhibitory concentration against isolated rabbit reticulocyte 15-lipoxygenase measured in the presence of linoleic acid
In short: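 15-LO was purified from reticulocytes of phenylhydrazine-treated rabbits. Linoleic acid was the substrate. In a colorimetric assay, the 13-HPODE product oxidizes Fe²⁺ under mildly acidic conditions, and IC50 is derived from this. Many values were also checked spectrophotometrically by the rate of diene formation (A₂₃₄).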

[3] = molecular target: T2, Polyunsaturated fatty acid lipoxygenase ALOX12 (Homo sapiens, UniProt P18054); assay: Inhibitory concentration against human platelet-derived 12-lipoxygenase
T2 sequence (P18054 whole entry): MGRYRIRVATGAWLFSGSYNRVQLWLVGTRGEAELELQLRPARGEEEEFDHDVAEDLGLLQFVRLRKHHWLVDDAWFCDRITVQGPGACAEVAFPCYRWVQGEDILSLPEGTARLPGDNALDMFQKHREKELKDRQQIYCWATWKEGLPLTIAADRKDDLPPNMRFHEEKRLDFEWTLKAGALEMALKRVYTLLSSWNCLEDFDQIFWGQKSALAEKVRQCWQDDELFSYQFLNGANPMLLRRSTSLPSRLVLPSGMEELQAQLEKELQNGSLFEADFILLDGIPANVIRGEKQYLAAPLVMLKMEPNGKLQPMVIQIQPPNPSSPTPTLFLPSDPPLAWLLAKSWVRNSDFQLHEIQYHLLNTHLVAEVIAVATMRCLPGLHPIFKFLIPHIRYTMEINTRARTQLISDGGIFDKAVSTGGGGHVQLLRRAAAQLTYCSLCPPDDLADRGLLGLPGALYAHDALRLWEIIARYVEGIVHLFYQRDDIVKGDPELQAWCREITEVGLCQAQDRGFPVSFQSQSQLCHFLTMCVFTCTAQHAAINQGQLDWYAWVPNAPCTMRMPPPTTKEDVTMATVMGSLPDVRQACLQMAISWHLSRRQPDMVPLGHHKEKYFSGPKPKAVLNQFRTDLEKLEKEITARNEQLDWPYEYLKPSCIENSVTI

[4] = molecular target: T3, Polyunsaturated fatty acid 5-lipoxygenase (Homo sapiens, UniProt P09917); assay: Inhibitory concentration against human 5-lipoxygenase
T3 sequence (P09917 whole entry): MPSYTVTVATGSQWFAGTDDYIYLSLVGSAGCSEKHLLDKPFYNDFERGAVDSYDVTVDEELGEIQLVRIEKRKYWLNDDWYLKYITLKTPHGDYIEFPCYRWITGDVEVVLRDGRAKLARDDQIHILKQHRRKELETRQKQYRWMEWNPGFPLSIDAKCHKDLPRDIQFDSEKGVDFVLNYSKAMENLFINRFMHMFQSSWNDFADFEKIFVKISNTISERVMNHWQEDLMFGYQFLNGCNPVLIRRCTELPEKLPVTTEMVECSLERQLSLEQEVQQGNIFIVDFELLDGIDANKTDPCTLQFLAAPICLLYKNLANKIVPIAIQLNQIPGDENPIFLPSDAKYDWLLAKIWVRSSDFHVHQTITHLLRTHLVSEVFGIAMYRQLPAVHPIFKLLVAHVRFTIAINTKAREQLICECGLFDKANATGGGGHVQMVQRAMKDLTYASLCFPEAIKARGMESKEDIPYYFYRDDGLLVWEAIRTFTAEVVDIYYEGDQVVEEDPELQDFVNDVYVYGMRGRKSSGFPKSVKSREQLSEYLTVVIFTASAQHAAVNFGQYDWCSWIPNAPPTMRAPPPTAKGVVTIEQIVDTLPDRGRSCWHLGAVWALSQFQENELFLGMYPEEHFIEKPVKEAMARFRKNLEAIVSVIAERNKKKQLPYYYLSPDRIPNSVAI
In short: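 Recombinant human 5-LO enzyme. Inhibition was followed by oxidation of arachidonic acid as the substrate. IC50 values were determined.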

O=S(=O)(NCCc1c[nH]c2ccccc12)c1ccc(-c2ccccc2)cc1 was tested. Which IC50 [1] did it give?
The IC50 was 4200 nM.

What about the IC50 [2] of the same molecule?
The IC50 was 3400 nM.

For COc1ccc(-c2[nH]c3ccccc3c2CCNS(=O)(=O)c2ccc(C(=O)O)cc2)cc1, which IC50 [2] is on record?
The IC50 was over 10000 nM.

With CCCCCc1ccc(S(=O)(=O)NCCc2c(-c3ccc(C(F)(F)F)cc3)[nH]c3ccccc23)cc1 as the molecule, how does the IC50 [1] read?
Its IC50 is 132 nM.

What about the IC50 [2] of the same molecule?
Its IC50 is 11 nM.

How did the IC50 [1] turn out when COc1ccc(NC(=O)c2ccc(S(=O)(=O)NCCc3c(-c4cc5ccccc5o4)[nH]c4ccccc34)cc2)cc1 was run?
The IC50 was 26 nM.

What about the IC50 [2] of the same molecule?
The IC50 was 11 nM.

What does the source list for CCCCCc1ccc(S(=O)(=O)NCCc2c(-c3cc4ccccc4o3)[nH]c3ccccc23)cc1?
IC50 [3]: > 3000 nM; IC50 [4]: > 3000 nM

For CC(C)Cc1ccc(-c2ccc(S(=O)(=O)NCCc3c[nH]c4ccccc34)cc2)cc1, which IC50 [1] is on record?
The IC50 was 170 nM.

And the IC50 [2]?
Its IC50 is 910 nM.

Which IC50 [1] does the source give for CCCCCc1ccc(S(=O)(=O)NCCc2c(-c3cc4ccccc4o3)n(C)c3ccccc23)cc1 here?
Its IC50 is 1420 nM.

And the IC50 [2]?
Its IC50 is 143 nM.

Which results are given for NNC(=O)c1ccc(S(=O)(=O)NCCc2c(-c3cc4ccccc4o3)[nH]c3ccccc23)cc1?
IC50 [3]: > 10000 nM; IC50 [1]: 135 nM; IC50 [4]: 3500 nM; IC50 [2]: 89 nM

Which IC50 [2] does the source give for CCCCCc1ccc(S(=O)(=O)NCCc2c[nH]c3ccc(-c4ccc[nH]4)cc23)cc1 here?
The IC50 was 780 nM.

With CCCCCc1ccc(S(=O)(=O)NCCc2c(-c3ccc(OCC)cc3)[nH]c3ccccc23)cc1 as the molecule, how does the IC50 [1] read?
Its IC50 is 39 nM.

And the IC50 [2]?
The IC50 was 11 nM.

For CCCCCc1ccc(S(=O)(=O)N(C)CCc2c[nH]c3ccccc23)cc1, which IC50 [2] is on record?
Its IC50 is over 10000 nM.

With CN(C)c1cccc2c(S(=O)(=O)NCCc3c[nH]c4ccccc34)cccc12 as the molecule, how does the IC50 [2] read?
The IC50 was 3730 nM.

Which results are given for COc1ccc(-c2[nH]c3ccccc3c2CCNS(=O)(=O)c2ccc(C)cc2)cc1?
IC50 [1]: 780 nM; IC50 [2]: 110 nM

CCCCCc1ccc(S(=O)(=O)NCCCc2c[nH]c3ccccc23)cc1 was tested. Which IC50 [3] did it give?
Its IC50 is 1070 nM.

What about the IC50 [4] of the same molecule?
Its IC50 is over 10000 nM.

How did the IC50 [1] turn out when CCCCCc1ccc(S(=O)(=O)NCCc2c[nH]c3cc(C(=O)O)ccc23)cc1 was run?
The IC50 was over 30000 nM.

What about the IC50 [2] of the same molecule?
The IC50 was 24000 nM.

CCCCCc1ccc(S(=O)(=O)NCCc2c[nH]c3ccccc23)cc1 was tested. Which IC50 [1] did it give?
The IC50 was 1020 nM.

What about the IC50 [2] of the same molecule?
The IC50 was 420 nM.

Which results are given for Cc1ccc(S(=O)(=O)NCCc2c[nH]c3ccccc23)cc1?
IC50 [1]: > 10000 nM; IC50 [2]: > 10000 nM

For O=S(=O)(NCCc1c(-c2cc3ccccc3o2)[nH]c2ccccc12)c1ccc(-c2ccncc2)cc1, which IC50 [1] is on record?
Its IC50 is 179 nM.

And the IC50 [2]?
The IC50 was 47 nM.

CC(C)c1ccc(-c2ccc(S(=O)(=O)NCCc3c[nH]c4ccccc34)cc2)cc1 was tested. Which IC50 [1] did it give?
Its IC50 is 140 nM.

And the IC50 [2]?
Its IC50 is 280 nM.

CCCCCc1ccc(S(=O)(=O)NCCc2c(-c3ccc4oc5ccccc5c4c3)[nH]c3ccccc23)cc1 was tested. Which IC50 [1] did it give?
The IC50 was 71 nM.

And the IC50 [2]?
The IC50 was 10 nM.

For CN(CCO)C(=O)c1ccc(S(=O)(=O)NCCc2c(-c3cc4ccccc4o3)[nH]c3ccccc23)cc1, which IC50 [1] is on record?
Its IC50 is 4050 nM.

And the IC50 [2]?
Its IC50 is 440 nM.

With CCc1ccc(-c2ccc(S(=O)(=O)NCCc3c[nH]c4ccccc34)cc2)cc1 as the molecule, how does the IC50 [1] read?
The IC50 was 470 nM.

What about the IC50 [2] of the same molecule?
Its IC50 is 260 nM.

CCCCCc1ccc(S(=O)(=O)NCCc2c[nH]c3ccc(C)cc23)cc1 was tested. Which IC50 [1] did it give?
Its IC50 is 3900 nM.

What does the source list for CCCCCc1ccc(S(=O)(=O)NCCc2c(-c3cc(OC)ccc3OC)[nH]c3ccccc23)cc1?
IC50 [1]: 132 nM; IC50 [2]: 28 nM

Which results are given for CCCCNC(=O)c1ccc(S(=O)(=O)NCCc2c(-c3cc4ccccc4o3)[nH]c3ccccc23)cc1?
IC50 [1]: 112 nM; IC50 [2]: 42 nM

CCCCCc1ccc(S(=O)(=O)NCCc2c(-c3cccc(C)c3)[nH]c3ccccc23)cc1 was tested. Which IC50 [1] did it give?
The IC50 was 58 nM.

And the IC50 [2]?
Its IC50 is 25 nM.
